From ChEMBL document CHEMBL1138791, “Acyl sulfonamide anti-proliferatives: benzene substituent structure-activity relationships for a novel class of antitumor agents” (J Med Chem, 2004)

Assays:
[1] = Diameter of zone of inhibition for cell colony formation of normal fibroblast at the dose of 200 ug; Range is 0-4.875; type: functional, Homo sapiens
In short: (§1)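 Soft agar disk diffusion: leukemia (L1210), solid tumor (HCT116, or colon H15) and normal fibroblast cells seeded in soft agar in separate 60 mm dishes. Compound applied to a filter paper disk (dose in μg/disk) set on the agar. Colony-formation inhibition zones read after 6–7 days at 37 °C. 200 zone units = 6.5 mm; 950 = total inhibition; a range marks partial colony shrinkage. n > 2 unless noted.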

HCT-116 [2] = test: Diameter of zone of inhibition for cell colony formation of solid tumor HCT116 at the dose of 200 ug; type: functional, Homo sapiens
In short: (§2)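 HCT116, L1210 leukaemia and normal fibroblast cells were seeded in soft agar in separate 60 mm dishes. The compound was applied to a filter-paper disk laid on the agar. Colony-formation inhibition zones were read after 6–7 days at 37 °C and expressed in zone units (200 units = 6.5 mm; 950 = total inhibition; 0 = none). n > 2 unless otherwise indicated.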

L1210 [3] = test: Diameter of zone of inhibition for cell colony formation of leukemia L1210 at the dose of 200 ug; type: functional, Mus musculus; in short: as §1
[4] = Diameter of zone of inhibition for cell colony formation of solid tumor H15 at the dose of 210 ug; type: functional, Homo sapiens; in short: as §1
Mus musculus [5] = test: Tumor growth delay of human HCT116 colorectal carcinoma in mice after intravenous administration at dose of 32 mg/kg; type: functional
In short: (§3)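 Female nude mice were implanted with HCT116 tumour tissue from donor mice and randomized once tumours averaged 100 mm3. The sodium salt in saline (pH 7.4) was given by iv bolus on days 1–5 and 8–12. Tumour volumes were recorded twice weekly. TGD = T − C, the time to reach 500 mm3 taken from a fitted tumour-growth model.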

Mus musculus [6] = test: Tumor growth delay of human HCT116 colorectal carcinoma in mice after intravenous administration at dose of 63 mg/kg; type: functional; in short: as §3
L1210 [7] = test: Diameter of zone of inhibition for cell colony formation of leukemia L1210 at the dose of 210 ug; type: functional, Mus musculus; in short: as §1
[8] = Diameter of zone of inhibition for cell colony formation of normal fibroblast at the dose of 210 ug; Range is 0-11.375; type: functional, Homo sapiens; in short: as §1
HCT-116 [9] = test: Diameter of zone of inhibition for cell colony formation of solid tumor HCT116 at the dose of 210 ug; type: functional, Homo sapiens; in short: as §2
[10] = Diameter of zone of inhibition for cell colony formation of normal fibroblast at the dose of 210 ug; Range is 0-2.6; type: functional, Homo sapiens; in short: as §1

SMILES	Inhibition [1]	Inhibition (HCT-116 [2])	Inhibition (L1210 [3])	Inhibition [4]	Growth delay (Mus musculus [5])	Growth delay (Mus musculus [6])	Inhibition (L1210 [7])	Inhibition [8]	Inhibition (HCT-116 [9])	Inhibition [10]
O=C(NS(=O)(=O)c1ccc(Cl)cc1)c1ccc(Cl)c(Cl)c1	4.87 mm	13 mm	6.5 mm							
O=C(NS(=O)(=O)c1ccc(Cl)cc1)c1ccc(Br)cc1Cl				14.95 mm	12 days	23 days	6.5 mm	11.37 mm		
O=C(NS(=O)(=O)c1ccc(Cl)cc1)c1cc(Cl)cc(Cl)c1							4.87 mm		10.72 mm	2.6 mm
